Screening results: PubChem BioAssay, several laboratories
T cruzi repl: T. cruzi replication inhibition; T. cruzi beta-gal in NIH3T3, luminescence, 90 h; 1.4% of 300,000 active; AID 1885; inhibition, % (test concentration not listed);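 active = mean inhibition across valid replicates above about 55%, limit read from the data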;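 also: signal also drops with host cell toxicity which is not excluded here; 0% = plate median of DMSO wells and 100% = zero luminescence signal; higher percent means less beta-gal luminescence so fewer parasites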
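Read-out: Parasite load inhibition, % | Test system: Mouse NIH/3T3 fibroblasts infected with β-gal-expressing T. cruzi Tulahuen C4 | Amount: 5,000 cells/well | Medium: DMEM, 2% fetal bovine serum | Signal: GalScreen β-gal luminescence, detergent lysis, 60 min | Timing: 3 h attach, ≥90 h co-culture | Also added: Tulahuen C4 trypomastigotes, 5000/well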
DNA FID counter-1: displaces DNA intercalator in HCV helicase counter-screen; DNA fluorescent intercalator displacement, fluorescence; inhibition, % at 7.9 µM; 0.17% of 290,000 active;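 also: 0% = vehicle and 100% = reference compound; higher means more ethidium bromide displaced from hairpin DNA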
HCV NS3 hel inh: blocks Hepatitis C virus NS3 helicase unwinding. NS3 helicase DNA unwinding, Cy5 molecular beacon fluorescence. inhibition, % at 10.9 µM. 0.56% of 290,000 active;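 active = inhibition above the mean of all tested compounds plus 3 SD, set per campaign, cut at about 35% in these data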;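 also: 0% = DMSO wells and 100% = thioflavine S control wells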
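Measured by: Cy5 fluorescence, 0 and 60 min reads / Assay system: NS3 helicase fragment of HCV / Control set: low DMSO, high thioflavine S at 110 µM / Times: 1 h reaction at 25 °C, ATP-initiated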
MEKK3 PB1 HTS: modulators (inhibitors or enhancers) of MEK5 binding to human MEKK3 PB1 domain; AID 1529; bead-based flow cytometry, Alexa488-MEK5 binding to MEKK3; actives lie on both sides; 0 = blocked by unlabeled MEK5, 100 = vehicle; Q99759; 1.4% of 290,000 active; binding response (% of control), % at 10 µM;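 active = binding response more than 3 SD above or below the average of its plate-row segment, actives on both sides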;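 also: Alexa488 bead fluorescence after subtracting the streptavidin-only scavenger bead signal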
Target sequence (Q99759 whole entry, looked up, the tested form may be a part): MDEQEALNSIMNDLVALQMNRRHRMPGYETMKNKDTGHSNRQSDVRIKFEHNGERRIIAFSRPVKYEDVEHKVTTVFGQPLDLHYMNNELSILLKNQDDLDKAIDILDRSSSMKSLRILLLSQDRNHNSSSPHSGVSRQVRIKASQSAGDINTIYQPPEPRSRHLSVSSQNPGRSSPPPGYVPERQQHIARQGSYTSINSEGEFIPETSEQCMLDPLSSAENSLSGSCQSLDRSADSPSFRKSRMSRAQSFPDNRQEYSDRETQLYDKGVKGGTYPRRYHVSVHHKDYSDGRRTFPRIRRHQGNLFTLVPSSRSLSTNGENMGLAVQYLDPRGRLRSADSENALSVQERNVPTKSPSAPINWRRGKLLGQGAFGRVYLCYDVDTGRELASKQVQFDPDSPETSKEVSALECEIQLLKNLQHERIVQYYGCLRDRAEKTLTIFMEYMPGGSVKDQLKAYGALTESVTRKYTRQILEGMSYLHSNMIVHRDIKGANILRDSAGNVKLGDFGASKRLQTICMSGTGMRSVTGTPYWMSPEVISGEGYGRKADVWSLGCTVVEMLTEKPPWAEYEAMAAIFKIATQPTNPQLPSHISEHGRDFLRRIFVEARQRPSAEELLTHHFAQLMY
MEKK2wt PB1 HTS: raises or lowers MEK5 binding to wildtype human MEKK2 PB1 domain | bead flow cytometry, Alexa488-MEK5 binding to MEKK2 WT; actives lie on both sides | binding response (% of control), % at 10 µM | 1.1% of 290,000 active; in the data active = binding response below about 67% or above about 130%
MEKK2mut PB1 HTS: signal of MEK5 binding to mutant human MEKK2 PB1 domain | percent response, % at 10 µM | 0.35% of 290,000 active | AID 1530 | bead flow cytometry, Alexa488-MEK5 binding to MEKK2 mutant; in the data active = percent response above about 24%, passing the limit was not always enough
NS3 helicase cf: confirmation of Hepatitis C virus NS3 helicase inhibitors. shares compounds with HCV NS3 hel inh. NS3 helicase DNA unwinding, Cy5 molecular beacon fluorescence. inhibition, % at 10.9 µM. 31% of 1,600 active;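 active = inhibition above the mean of all tested compounds plus 3 SD, cutoff set per campaign, cut at about 36% in these data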
DNA FID counter-2: displaces DNA intercalator in HCV helicase counter-screen; inhibition, % at 7.9 µM; shares compounds with HCV NS3 hel inh; 4% of 1,600 active; DNA fluorescent intercalator displacement, fluorescence;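 also: 0% = vehicle and 100% = reference compound; higher means more displacement of ethidium bromide from the DNA hairpin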
DNA FID DR: displaces fluorescent intercalator from DNA, HCV helicase counter-screen; IC50, µM; shares compounds with HCV NS3 hel inh; 120 tested, under 10 active; fluorescent intercalator displacement from DNA, fluorescence; call rule not given here
Active calls of the source: *; nt = no result shown. Most compounds without a hit are left out; they make up all but 4.1% or so of the library. Rule as the data show it, unless noted: active = inhibition above about 37%; inactive = the rest.

SMILES | T cruzi repl | DNA FID counter-1 | HCV NS3 hel inh | MEKK3 PB1 HTS | MEKK2wt PB1 HTS | MEKK2mut PB1 HTS | NS3 helicase cf | DNA FID counter-2 | others
N=C(N)c1ccc(Cl)cc1 | -11 | -2 | 4 | 101 | 98 | -6 | nt | nt
COC(=O)c1cccc(NC(=O)CSc2nncn2-c2ccccn2)c1 | 6 | -16 | -13 | 104 | 100 | 4 | nt | nt
Cc1c(CC(=O)NCC(=O)O)c(=O)oc2cc3occ(-c4ccccc4)c3cc12 | -10 | -13 | 38* | 103 | 101 | -1 | 51* | -29
COc1ccc(-c2csc(NC(=O)c3ccccc3Br)c2C(=O)O)cc1 | 7 | -9 | 41* | 103 | 102 | 3 | 59* | -18
COc1ccc(C(=O)CSc2nnc(-c3cccs3)n2-c2ccccc2)cc1 | 1 | -1 | -5 | 98 | 93 | -1 | nt | nt
C/C(=N/NC(=O)c1cc(-c2cccc([N+](=O)[O-])c2)n[nH]1)c1cccc(O)c1 | -12 | -5 | 1 | 98 | 96 | -3 | nt | nt
Cc1ccc(S(=O)(=O)N2CCN(c3ccccc3)CC2)cc1C(=O)NC1CCCCC1 | -9 | -49 | 1 | 103 | 102 | 4 | nt | nt
COc1cc2cc3c(N)c(C(=O)NCc4ccco4)sc3nc2cc1OC | 16 | -4 | 9 | 97 | 96 | 1 | nt | nt
COc1ccc(-c2nc(N)ncc2-c2ccccc2)c(O)c1 | 14 | -14 | -15 | 105 | 108 | 6 | nt | nt
CCc1cc(=O)oc2c3c(cc(OCC(=O)NC4CC4)c12)OC(C)(C)CC3 | 15 | -20 | 42* | 98 | 98 | -4 | -8 | -37
O=C(COC(=O)c1c2c(nc3ccccc13)/C(=C/c1ccco1)CC2)NC1CCCC1 | 5 | -13 | 36* | 102 | 88 | 0 | 96* | 15 | DNA FID DR=>79
COc1ccc(S(=O)(=O)/N=C2/NC(=O)/C(=C/c3ccco3)S2)cc1 | -17 | -21 | 37* | 107 | 101 | -1 | 78* | -2 | DNA FID DR=>79
COc1cccc(CNC(=O)CCS(=O)(=O)c2ccc3c(c2)oc(=O)n3C)c1 | -2 | -7 | -4 | 100 | 100 | 3 | nt | nt
Cc1[nH]nc(SCC(=O)N(C)c2ccccc2)c1[N+](=O)[O-] | 2 | -1 | -1 | 97 | 95 | -6 | nt | nt
O=C1NN(c2ccc(Br)cc2)C(=O)/C1=C\c1ccc(O)cc1O | 4 | 2 | 39* | 101 | 99 | 0 | 58* | 17
O=c1c2sc3nc(N4CCOCC4)c4c(c3c2ncn1-c1ccccc1)CCCC4 | 22 | -21 | 2 | 95 | 91 | -10 | nt | nt
COc1ccccc1C(=O)NNC(=O)c1ccc(Br)cc1 | -6 | -5 | 1 | 101 | 107 | 2 | nt | nt
CC(=O)C1=C(C)NC(SCC(=O)c2ccc(Cl)cc2)=C(C#N)C1c1ccco1 (stereo not drawn) | 32 | 3 | 9 | 93 | 84 | -6 | nt | nt
CCc1ccc(C(=O)C(C)OC(=O)C2COc3ccccc3O2)cc1 (stereo not drawn) | -13 | -12 | 45* | 100 | 100 | -1 | 5 | -18
CCOC(=O)c1c(S(=O)(=O)NCCc2ccc(OC)c(OC)c2)c(C)n(C)c1C | 2 | -21 | 39* | 98 | 103 | -7 | -11 | -20
CCCOc1ccc2ccccc2c1/C=C1\SC(=O)NC1=O | 12 | -27 | 36* | 103 | 97 | -5 | 30 | -21
CCS(=O)(=O)C1=NN2C(=N)/C(=C\c3ccc(OC(=O)c4ccco4)c(Br)c3)C(=O)N=C2S1 | -9 | 0 | -9 | 99 | 98 | 1 | nt | nt
CC(=O)c1ccc(OC(=O)/C=C/c2ccccc2)cc1 | -15 | -11 | 39* | 110 | 106 | 13 | 2 | -2
O=C(CCN1C(=O)/C(=C/c2cccs2)SC1=S)Nc1cccc(C(=O)O)c1 | -7 | -1 | 36* | 104 | 101 | 7 | 58* | 4
Cc1cc2c(N=NC(=O)C3CC3c3ccccc3)c(O)[nH]c2cc1Br (stereo not drawn) | 28 | 3 | -4 | 101 | 96 | -2 | nt | nt
SMILES | T cruzi repl | DNA FID counter-1 | HCV NS3 hel inh | MEKK3 PB1 HTS | MEKK2wt PB1 HTS | MEKK2mut PB1 HTS | NS3 helicase cf | DNA FID counter-2 | others
COc1ccc(C(=O)[C@H]2[C@H]3C(=O)N(c4ccc(C)cc4)C(=O)[C@H]3C3C=CC=NN32)cc1 (stereo partly drawn) | -15 | -20 | 60* | 51 | 49 | -7 | -16 | -19
O=C(O)CCCN1C(=O)/C(=C/C=C/c2ccco2)SC1=S | -3 | -9 | 73* | 98 | 91 | -2 | 76* | 4
CCc1ccc(CN(C)CC(=O)Nc2sccc2C#N)cc1 | -4 | -6 | 2 | 94 | 92 | -4 | nt | nt
CN1CCc2nc3ccc(Cl)cc3c(-c3ccccc3Cl)c2C1 | 40 | 22 | -36 | 104 | 111 | 30 | nt | nt
Cc1cccc(NC(=O)CN2C(=O)N/C(=C\c3cccn3-c3cccc(C(=O)O)c3)C2=O)c1 | -9 | -36 | 37* | 111 | 102 | -3 | 36 | -32
O=c1[nH]c(SCc2ccc(F)cc2Cl)nc2ccccc12 | 24 | -2 | -5 | 94 | 95 | -6 | nt | nt
Cc1nnc(Cn2cnc3c2c(=O)n(C)c(=O)n3C)o1 | -4 | -4 | 39* | 99 | 101 | 2 | -9 | 4
COc1ccc(NC(=O)c2cnn(-c3ccccc3)c2C)cc1OC | 0 | -18 | 8 | 95 | 95 | 2 | nt | nt
N=C1S/C(=C\c2ccco2)C(=O)N1c1ccc2c(c1)OCO2 | -2 | -15 | 40* | 106 | 104 | 1 | -20 | 2
COc1cc(/C=C2/C(=O)NN(c3cccc(C)c3)C2=O)ccc1OC(=O)c1ccco1 | 2 | -11 | 40* | 99 | 88 | -4 | 33 | 3
CS(=O)(=O)N1N=C(c2ccco2)CC1c1ccccc1Cl (stereo not drawn) | -13 | -15 | 36* | 106 | 100 | 5 | -19 | -9
O=C1CC(Nc2ccc(N3CCOCC3)cc2)C(=O)N1c1cccc(C(F)(F)F)c1 (stereo not drawn) | -5 | -17 | 48* | 99 | 105 | 7 | -8 | -1
CC1(C)Cc2c(C#N)c(NCCc3ccccc3)nc(-c3ccco3)c2CO1 | 35 | -35 | 40* | 100 | 100 | 0 | 63* | -19 | DNA FID DR=>79
Cc1ccc(CNC(=O)NC23CC4CC(CC(C4)C2)C3)cc1 | 2 | -5 | 2 | 100 | 99 | 1 | nt | nt
